Measured values pooled from the literature.
Compare with care: the assays were run in different laboratories.
MAP4K1: Mitogen-activated protein kinase kinase kinase kinase 1 (MAP4K1, Homo sapiens, UniProt Q92918)
CTSB: Cathepsin B (CTSB, Homo sapiens, UniProt P07858)
Oprd1: Delta-type opioid receptor (Oprd1, Rattus norvegicus, UniProt P33533)

| Structure (SMILES) | target | test | setting | measurement | result |
| --- | --- | --- | --- | --- | --- |
| COc1ncccc1-c1cnn2ccc(N3CCN(C(=O)OC(C)C)CC3)nc12 | MAP4K1 | binding, competition with immobilised ligand | 1 µM | remaining binding | 80% |
| N#Cc1ccc(NCCNCC(=O)N2N=CCC2C#N)nc1 (stereo not shown) | Dipeptidyl peptidase 9 (DPP9, Homo sapiens, UniProt Q86TI2) | enzyme activity, inhibitor | 10 µM | inhibition | 87% |
| COc1cc(Cl)c(C(=O)N[C@@H](CN[C@H]2CC[C@@H](N)CC2)Cc2ccc(C#N)cc2)cc1-c1ccc(CN[C@H](C)c2ccc(C)cc2)o1 | MAP kinase-activated protein kinase 3 (MAPKAPK3, Homo sapiens, UniProt Q16644) | enzyme activity, inhibitor | 1 µM | remaining activity | 107% |
| C#Cc1n[nH]c2c(-c3cn(C(C)c4ccccn4)c(=O)[nH]c3=O)cc(F)cc12 (stereo not shown) | Cyclin-dependent kinase 8, with cyclin C (CDK8, Homo sapiens, UniProt P49336) | enzyme activity, inhibitor | 1 µM | inhibition | 6.2% |
| CC(C)C[C@H](NC(=O)[C@H]1O[C@@H]1C(=O)O)C(=O)NCCCCN=C(N)N | CTSB | enzyme activity, inhibitor | 50 nM | inhibition | 97% |
| OC[C@H]1CNCCN1C[C@@H]1CCCN1C[C@H](CC1CCCCC1)N1CCN(CCc2ccc(Cl)c(Cl)c2)[C@H](Cc2ccc(O)cc2)C1 | Oprd1 | ligand displacement, radioligand | 0.5 µM, 2 h, pH 7.5, cell membranes | remaining binding | 88% |
| Nc1ncc(-c2nc(N3CCOCC3)nc(N3CCOCC3)n2)c(C(F)F)n1 | Cyclin-dependent kinase 8 (CDK8, Homo sapiens, UniProt P49336) | binding, competition with immobilised ligand | 10 µM | remaining binding | 100% |
| CN1CCN(c2ccc(Nc3nccc(-c4ccccc4)n3)cc2C(F)(F)F)CC1 | Cyclin-dependent kinase 2 homolog (CRK2, Plasmodium falciparum, UniProt P61075) | cell-free assay | 10 µM | remaining signal | 100% |
| CC[C@@H](C)[C@@H]1CN([C@@H](CC2CCCCC2)CN2CCC[C@H]2CN2CCNC[C@@H]2CO)CCN1CCc1ccc(Cl)c(Cl)c1 | Oprd1 | ligand displacement, radioligand | 0.5 µM, 2 h, pH 7.5, cell membranes | remaining binding | 94% |
| CCN(CC)CCCC[C@H](NC(=O)[C@H](CC(C)C)NC(=O)[C@H](C)NC(=O)[C@H](Cc1ccccc1)NC(=O)c1ccc(C(C)(C)C)cc1)C(=O)N[C@@H](CO)C(=O)OC | 5-hydroxytryptamine receptor 7 (HTR7, Homo sapiens, UniProt P34969) | ligand displacement, radioligand | 10 µM | remaining binding | 92.2% |
| OC[C@H]1CNCCN1C[C@@H]1CCCN1C[C@H](CC1CCCCC1)N1CCN(CCC23CC4CC(CC(C4)C2)C3)[C@H](Cc2ccc(O)cc2)C1 | Oprd1 | ligand displacement, radioligand | 0.5 µM, 2 h, pH 7.5, cell membranes | remaining binding | 96.1% |
| CN(C(=O)[C@H](Cc1ccccc1)NC(=O)[C@@H](NC(=O)OCc1ccccc1)C(C)(C)C)N(C#N)CCC(N)=O | CTSB | enzyme activity, inhibitor | – | kon | 7020 M⁻¹ s⁻¹ |
| CCCC[C@H]1CNCCN1C[C@@H]1CCCN1C[C@@H](Cc1ccc2ccccc2c1)N1CCN(CCC23CC4CC(CC(C4)C2)C3)[C@H]([C@@H](C)O)C1 | Oprd1 | ligand displacement, radioligand | 0.5 µM, 2 h, pH 7.5, cell membranes | remaining binding | 87.3% |
| Cc1nn(C)cc1-c1nc2c(N3CCN(Cc4ccc(Cl)cc4)CC3)c(Cl)cnc2[nH]1 | Myosin light chain kinase family member 4 (MYLK4, Homo sapiens, UniProt Q86YV6) | binding, competition with immobilised ligand | 1 µM | remaining binding | 94% |
| CC[C@@H](C)[C@@H]1CN([C@H](Cc2ccc3ccccc3c2)CN2CCC[C@H]2CN2CCNC[C@@H]2CO)CCN1CCc1ccc(Cl)c(Cl)c1 | Oprd1 | ligand displacement, radioligand | 0.5 µM, 2 h, pH 7.5, cell membranes | remaining binding | 87.7% |
| C#Cc1n[nH]c2c(-c3cn([C@@H](C)c4ccccc4)c(=O)[nH]c3=O)cc(F)cc12 | MAP4K1 | enzyme activity, inhibitor | 0.1 µM | inhibition | 2.7% |
